Assays:
MCF-7 cells = test: Proliferation study; type: cell-based; conditions: tamoxifen-sensitive MCF7 cells, 1 nM estradiol, 7 days, MTT
Method in brief: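 MCF-7 cells were maintained in phenol red free DMEM F-12 HAM with glutamine, penicillin/streptomycin and 10% FBS at 37 °C under 5% CO2. […] Cell number was read by MTT. Two experiments were run, each in triplicate.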

[1] = target: T1, ER alpha levels in MCF7 cells (Homo sapiens, UniProt P03372); test: Receptor stability study; type: cell-based; conditions: 24 hours, 10 nM estradiol, 100 nM fulvestrant, 10 μM OHT-6C-BODIPY
T1 sequence (P03372 1-595): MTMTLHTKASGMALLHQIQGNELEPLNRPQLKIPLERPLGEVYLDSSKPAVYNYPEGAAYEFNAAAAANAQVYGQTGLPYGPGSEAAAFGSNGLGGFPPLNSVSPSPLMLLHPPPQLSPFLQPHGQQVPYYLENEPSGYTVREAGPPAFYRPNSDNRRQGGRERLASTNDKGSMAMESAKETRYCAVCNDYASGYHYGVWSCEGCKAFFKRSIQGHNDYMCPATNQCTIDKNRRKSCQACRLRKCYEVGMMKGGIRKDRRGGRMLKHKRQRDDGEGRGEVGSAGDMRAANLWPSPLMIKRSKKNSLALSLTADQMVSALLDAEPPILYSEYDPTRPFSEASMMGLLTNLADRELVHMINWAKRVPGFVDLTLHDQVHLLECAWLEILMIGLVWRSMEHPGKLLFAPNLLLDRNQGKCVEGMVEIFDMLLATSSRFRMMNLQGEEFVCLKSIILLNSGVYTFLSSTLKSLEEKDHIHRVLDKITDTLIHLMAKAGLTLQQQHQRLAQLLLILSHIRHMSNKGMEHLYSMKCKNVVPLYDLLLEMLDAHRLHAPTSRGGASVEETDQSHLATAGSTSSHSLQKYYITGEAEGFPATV

CC/C(=C(\c1ccc(O)cc1)c1ccc(OCCN(C)C)cc1)c1ccccc1 [OHT, 4-hydroxytamoxifen]
Effect on estradiol-induced growth (MCF-7 cells): able to block estradiol-induced growth

C[C@]12CC[C@@H]3c4ccc(O)cc4C[C@@H](CCCCCCCCC[S+]([O-])CCCC(F)(F)C(F)(F)F)[C@H]3[C@@H]1CC[C@@H]2O (some centres unmarked) [fulvestrant]
Effect on cellular ER alpha levels [1]: marked receptor downregulation
